The values below come from ChEMBL document CHEMBL2406937, “Discovery of Pyridones As Oral AMPK Direct Activators” (ACS Med Chem Lett, 2013).

A short description of data set [1]: Oral bioavailability in mouse at 5 mg/kg. The class given is ADME, organism-based. Particulars: in vivo. The essentials:
(§1)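 Mouse pharmacokinetics. Oral dosing at 5 or 30 mg/kg as a suspension in HPMC K100 0.5%/Tween 80 0.1% in pH 7 buffer. AUC is measured in blood. Bioavailability is taken against an iv dose of 1 mg/kg.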

A short description of data set [2]: Plasma protein binding in mouse. The format is ADME, cell-free. The following applies: read-out: PPB (converted).
Data set [3] can be described thus: Solubility of the compound. The class given is physicochemical. The method in brief:
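Solubility is the soluble fraction of the oral formulation (HPMC K100 0.5%/Tween 80 0.1% in pH 7 buffer) made by ball milling from solid powder. The maximum is […].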

Data set [4] is described as follows: Permeability of the compound by PAMPA. The class given is ADME. The following applies: read-out: permeability. The method in brief:
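Passive permeability is measured by parallel artificial membrane permeability assay (PAMPA).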
(The PAMPA barrier holds no transporters, so it reflects passive diffusion.)

In data set [5] the target is AMP-activated protein kinase (AMPK) alpha-1/beta-1/gamma-1 (Homo sapiens) (UniProt P54619+Q9Y478+Q13131). Put plainly: Activation of human recombinant AMPK alpha1beta1gamma1 by FRET assay. The format is protein-complex assay. The method in brief: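 Activation of the α1β1γ1 heterotrimer, reported as pEC200 = −log(concentration giving a 2-fold increase in AMPK activity). Values are means of at least 2 independent experiments.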
Chain of AMP-activated protein kinase (AMPK) alpha-1/beta-1/gamma-1 (Homo sapiens) (P54619 whole entry): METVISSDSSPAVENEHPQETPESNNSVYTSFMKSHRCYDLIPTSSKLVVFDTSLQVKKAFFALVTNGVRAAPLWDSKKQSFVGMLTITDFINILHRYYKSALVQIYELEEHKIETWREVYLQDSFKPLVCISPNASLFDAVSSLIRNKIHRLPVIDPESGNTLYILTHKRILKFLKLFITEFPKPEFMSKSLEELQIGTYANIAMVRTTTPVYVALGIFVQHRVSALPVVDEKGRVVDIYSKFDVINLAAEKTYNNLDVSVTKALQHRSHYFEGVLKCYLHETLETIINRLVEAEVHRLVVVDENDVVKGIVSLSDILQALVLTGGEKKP
Chain of AMP-activated protein kinase (AMPK) alpha-1/beta-1/gamma-1 (Homo sapiens) (Q13131 whole entry partner): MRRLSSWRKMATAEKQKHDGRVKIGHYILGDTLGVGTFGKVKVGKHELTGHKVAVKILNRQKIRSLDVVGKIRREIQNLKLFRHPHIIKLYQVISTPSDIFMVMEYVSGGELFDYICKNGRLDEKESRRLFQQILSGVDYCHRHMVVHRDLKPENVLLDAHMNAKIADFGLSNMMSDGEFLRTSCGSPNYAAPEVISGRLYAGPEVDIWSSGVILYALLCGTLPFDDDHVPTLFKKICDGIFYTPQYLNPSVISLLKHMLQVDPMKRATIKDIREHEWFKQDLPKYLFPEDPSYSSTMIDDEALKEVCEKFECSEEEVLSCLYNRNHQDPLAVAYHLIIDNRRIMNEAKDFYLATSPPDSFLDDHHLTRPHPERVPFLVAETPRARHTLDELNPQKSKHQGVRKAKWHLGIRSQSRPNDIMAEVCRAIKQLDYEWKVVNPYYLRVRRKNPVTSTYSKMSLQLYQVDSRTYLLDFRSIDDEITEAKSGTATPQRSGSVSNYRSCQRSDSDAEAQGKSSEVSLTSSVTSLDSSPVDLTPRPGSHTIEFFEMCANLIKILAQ
Chain of AMP-activated protein kinase (AMPK) alpha-1/beta-1/gamma-1 (Homo sapiens) (Q9Y478 2-270 partner limits assumed): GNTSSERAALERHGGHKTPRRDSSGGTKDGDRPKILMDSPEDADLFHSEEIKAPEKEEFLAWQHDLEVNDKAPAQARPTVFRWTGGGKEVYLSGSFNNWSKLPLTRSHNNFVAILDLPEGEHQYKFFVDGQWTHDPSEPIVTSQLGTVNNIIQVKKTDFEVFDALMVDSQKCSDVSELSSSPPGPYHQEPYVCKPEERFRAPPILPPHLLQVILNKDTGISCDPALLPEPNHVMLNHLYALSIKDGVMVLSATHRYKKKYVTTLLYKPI

Data set [6] is described as follows: AUC in mouse at 5 mg/kg, po. Particulars: blood. The class given is ADME, organism-based, Plasma. Details: dose 5 mg/kg, route oral. The method in brief: as §1
The nature of data set [7]: Clearance in mouse at 1 mg/kg, iv. Also on record: dose 1 mg/kg, route intravenous. The following applies: in vivo. The class given is ADME, organism-based. The essentials: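 Mouse iv pharmacokinetics. 1 mg/kg given as a solution in DMSO/hydroxypropyl-β-cyclodextrin 20% in pH 7 buffer (5:95). Blood clearance is determined.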
The target in data set [8] is AMPK alpha2/beta2/gamma1 (Homo sapiens) (UniProt P54646+O43741+P54619). Put plainly: Activation of human recombinant AMPK alpha2beta2gamma1. The format is protein-complex assay.
Chain of AMPK alpha2/beta2/gamma1 (Homo sapiens) (O43741 whole entry, looked up): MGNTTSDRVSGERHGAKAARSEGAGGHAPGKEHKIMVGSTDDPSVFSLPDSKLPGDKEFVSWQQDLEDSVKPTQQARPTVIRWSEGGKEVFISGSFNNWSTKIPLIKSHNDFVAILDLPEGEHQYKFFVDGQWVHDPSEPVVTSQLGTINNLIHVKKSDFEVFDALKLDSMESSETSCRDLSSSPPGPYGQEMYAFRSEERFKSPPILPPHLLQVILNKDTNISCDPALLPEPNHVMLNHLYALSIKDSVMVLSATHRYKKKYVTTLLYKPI
Chain of AMPK alpha2/beta2/gamma1 (Homo sapiens) (P54619 whole entry, looked up): as the sequence (P54619 whole entry) above
Chain of AMPK alpha2/beta2/gamma1 (Homo sapiens) (P54646 whole entry, looked up): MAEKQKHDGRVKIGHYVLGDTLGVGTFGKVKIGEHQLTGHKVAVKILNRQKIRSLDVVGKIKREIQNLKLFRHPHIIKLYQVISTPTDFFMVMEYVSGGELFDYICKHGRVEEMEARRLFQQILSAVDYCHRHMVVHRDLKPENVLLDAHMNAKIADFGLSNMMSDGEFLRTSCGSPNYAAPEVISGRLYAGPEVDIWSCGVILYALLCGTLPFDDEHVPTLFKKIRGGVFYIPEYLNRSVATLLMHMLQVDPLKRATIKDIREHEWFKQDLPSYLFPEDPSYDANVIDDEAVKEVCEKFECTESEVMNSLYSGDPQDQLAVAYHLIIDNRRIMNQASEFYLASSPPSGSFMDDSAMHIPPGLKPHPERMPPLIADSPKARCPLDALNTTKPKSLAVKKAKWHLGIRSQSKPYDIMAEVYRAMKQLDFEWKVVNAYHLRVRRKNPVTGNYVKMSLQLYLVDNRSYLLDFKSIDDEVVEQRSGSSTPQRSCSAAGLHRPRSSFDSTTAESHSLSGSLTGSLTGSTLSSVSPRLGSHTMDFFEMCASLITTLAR
Data set [9] has as its target AMPK alpha2/beta2/gamma3 (Homo sapiens) (UniProt P54646+O43741+Q9UGI9). As to the kind of experiment: Activation of human recombinant AMPK alpha2beta2gamma3. The class given is protein-complex assay.
The target in data set [10] is AMPK alpha1/beta2/gamma1 (Homo sapiens) (UniProt O43741+P54619+Q13131). As to the kind of experiment: Activation of human recombinant AMPK alpha1beta2gamma1. The class given is protein-complex assay.
Chain of AMPK alpha1/beta2/gamma1 (Homo sapiens) (O43741 whole entry, looked up): as the sequence (O43741 whole entry, looked up) above
Chain of AMPK alpha1/beta2/gamma1 (Homo sapiens) (P54619 whole entry, looked up): as the sequence (P54619 whole entry) above
Chain of AMPK alpha1/beta2/gamma1 (Homo sapiens) (Q13131 whole entry, looked up): as the sequence (Q13131 whole entry partner) above
Data set [11] relates to Mus musculus. As to the kind of experiment: Antidiabetic activity in ob/ob mouse assessed as reduction in blood glucose level at 30 mg/kg, po bid for 5 days measured 12 hrs after last dose relative to control. The format is functional. Also on record: scale not given: the % may be the effect or the level left. The essentials: (§2)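 ob/ob mice are gavaged bid for 5 days at 10 or 30 mg/kg without P-gp inhibitor. Blood glucose is measured 12 h after the last gavage and compared with control.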

The test system of data set [12] is Blood. Put plainly: Ratio of AUC in mouse blood in presence of P-gp inhibitor GF120918 to AUC in mouse blood at 30 mg/kg, po. The class given is ADME, organism-based. Also on record: dose 30 mg/kg, route oral. Particulars: in vivo. The essentials: (§3)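 Mice are dosed orally (5 or 30 mg/kg) as a suspension in HPMC K100 0.5%/Tween 80 0.1% in pH 7 buffer, alone or co-administered with the P-gp inhibitor GF120918 at 30 mg/kg. Mean blood AUC with the inhibitor is compared with AUC without it.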

Data set [13] concerns Mus musculus. Put plainly: Antidiabetic activity in ob/ob mouse assessed as reduction in blood glucose level at 10 mg/kg, po bid for 5 days measured 12 hrs after last dose relative to control. The format is functional. Details: scale not given: the % may be the effect or the level left. The method in brief:
as §2

For data set [14], the system named is Mus musculus. Put plainly: Antidiabetic activity in ob/ob mouse assessed as reduction in blood glucose level at 100 mg/kg, po bid for 5 days in presence of P-gp inhibitor GF120918 relative to control. The format is functional. Details: scale not given: the % may be the effect or the level left. The method in brief:
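ob/ob mice receive chronic oral treatment at 100 mg/kg co-administered with the P-gp inhibitor. The blood glucose reduction is assessed against control.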

The nature of data set [15]: Dissociation constant, pKa of the compound. The format is physicochemical.
For data set [16], the system named is Blood. As to the kind of experiment: Ratio of AUC in mouse blood in presence of P-gp inhibitor GF120918 to AUC in mouse blood at 5 mg/kg, po. The following applies: in vivo. Details: dose 5 mg/kg, route oral. The class given is ADME, organism-based. The essentials:
as §3

The target in data set [17] is AMPK alpha2/beta1/gamma1 (Homo sapiens) (UniProt P54646+P54619+Q9Y478). Put plainly: Activation of human recombinant AMPK alpha2beta1gamma1. The format is protein-complex assay.
Chain of AMPK alpha2/beta1/gamma1 (Homo sapiens) (P54619 whole entry partner): as the sequence (P54619 whole entry) above
Chain of AMPK alpha2/beta1/gamma1 (Homo sapiens) (P54646 whole entry): as the sequence (P54646 whole entry, looked up) above
Chain of AMPK alpha2/beta1/gamma1 (Homo sapiens) (Q9Y478 2-270 partner limits assumed): as the sequence (Q9Y478 2-270 partner limits assumed) above
In data set [18] the target is AMPK alpha1/beta1/gamma3 (Homo sapiens) (UniProt Q9Y478+Q13131+Q9UGI9). Put plainly: Activation of human recombinant AMPK alpha1beta1gamma3. The format is protein-complex assay.
Chain of AMPK alpha1/beta1/gamma3 (Homo sapiens) (Q13131 whole entry partner): as the sequence (Q13131 whole entry partner) above
Chain of AMPK alpha1/beta1/gamma3 (Homo sapiens) (Q9UGI9 whole entry partner): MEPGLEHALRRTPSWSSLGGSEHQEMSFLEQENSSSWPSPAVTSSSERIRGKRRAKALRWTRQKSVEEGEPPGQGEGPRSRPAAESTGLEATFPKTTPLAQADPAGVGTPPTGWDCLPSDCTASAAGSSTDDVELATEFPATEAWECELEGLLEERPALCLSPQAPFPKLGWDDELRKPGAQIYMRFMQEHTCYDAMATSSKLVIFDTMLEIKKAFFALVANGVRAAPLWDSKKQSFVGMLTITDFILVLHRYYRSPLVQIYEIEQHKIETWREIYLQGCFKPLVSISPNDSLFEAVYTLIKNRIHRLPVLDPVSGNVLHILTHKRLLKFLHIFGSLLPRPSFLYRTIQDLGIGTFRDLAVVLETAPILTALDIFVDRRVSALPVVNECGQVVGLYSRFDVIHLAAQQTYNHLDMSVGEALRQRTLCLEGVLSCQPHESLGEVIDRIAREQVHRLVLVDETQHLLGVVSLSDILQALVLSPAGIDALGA
Chain of AMPK alpha1/beta1/gamma3 (Homo sapiens) (Q9Y478 2-270 limits assumed): as the sequence (Q9Y478 2-270 partner limits assumed) above
Data set [19] concerns the target AMPK alpha1/beta1/gamma2 (Homo sapiens) (UniProt Q9UGJ0+Q9Y478+Q13131). As to the kind of experiment: Activation of human recombinant AMPK alpha1beta1gamma2. The class given is protein-complex assay.
Data set [20] in a line: Oral bioavailability in mouse at 30 mg/kg. The format is ADME, organism-based. The following applies: in vivo. The essentials: as §1
Data set [21] can be described thus: AUC in mouse at 30 mg/kg, po. The format is ADME, organism-based, Plasma. Also on record: dose 30 mg/kg, route oral. The following applies: blood. The essentials:
as §1

In brackets after ≈: the same amount, converted by molar mass. Activity calls are given as the source filed them. No cut-off for these calls is given here. A value given as a limit tells only on which side of the number the result lay.

Chain of AMPK alpha2/beta2/gamma3 (Homo sapiens) (O43741 whole entry, looked up): as the sequence (O43741 whole entry, looked up) above
Chain of AMPK alpha2/beta2/gamma3 (Homo sapiens) (P54646 whole entry, looked up): as the sequence (P54646 whole entry, looked up) above
Chain of AMPK alpha2/beta2/gamma3 (Homo sapiens) (Q9UGI9 whole entry, looked up): as the sequence (Q9UGI9 whole entry partner) above
Chain of AMPK alpha1/beta1/gamma2 (Homo sapiens) (Q13131 whole entry partner): as the sequence (Q13131 whole entry partner) above
Chain of AMPK alpha1/beta1/gamma2 (Homo sapiens) (Q9UGJ0 whole entry): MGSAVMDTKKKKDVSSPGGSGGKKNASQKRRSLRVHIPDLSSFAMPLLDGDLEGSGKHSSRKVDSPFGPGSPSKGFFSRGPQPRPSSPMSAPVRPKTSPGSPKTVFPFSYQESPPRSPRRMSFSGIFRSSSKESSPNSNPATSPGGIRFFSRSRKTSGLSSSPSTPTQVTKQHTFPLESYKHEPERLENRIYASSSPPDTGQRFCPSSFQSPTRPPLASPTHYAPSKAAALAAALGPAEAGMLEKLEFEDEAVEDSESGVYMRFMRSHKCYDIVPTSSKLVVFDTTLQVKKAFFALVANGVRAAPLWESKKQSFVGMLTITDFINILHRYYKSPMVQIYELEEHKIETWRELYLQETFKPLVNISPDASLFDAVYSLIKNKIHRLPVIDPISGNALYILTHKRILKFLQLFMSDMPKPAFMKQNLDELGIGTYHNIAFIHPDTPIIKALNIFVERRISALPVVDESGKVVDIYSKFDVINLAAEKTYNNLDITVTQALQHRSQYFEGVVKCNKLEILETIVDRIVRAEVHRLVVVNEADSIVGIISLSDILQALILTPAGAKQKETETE
Chain of AMPK alpha1/beta1/gamma2 (Homo sapiens) (Q9Y478 2-270 partner limits assumed): as the sequence (Q9Y478 2-270 partner limits assumed) above

Turning to `COc1cccc(-c2ccc(-n3c(Cl)cc4[nH]c(=O)c(-c5cccc(C(=O)O)c5)c(O)c43)cc2)c1O`, the bioavailability (commonly dose-corrected exposure relative to a reference, in per cent) in [1] stood at 0.5%. The fraction unbound in data set [2] is under 0.001. Moreover, the solubility (commonly how much of the substance goes into solution per volume) in [3] came out at 325 µg/mL (≈ 646 µM). Also, the Papp in data set [4] was under 0.06 ×10⁻⁶ cm/s. Moreover, the pEC200 in data set [5] was determined as 8.7. In addition, the AUC (in general, concentration integrated over time) in data set [6] amounted to 403 ng·h/mL. In data set [7], the clearance (usually the volume of plasma or blood freed of the substance per unit of time) amounted to 1 mL/min/kg.

Take `Cc1ccc(-c2ccc(-n3c(Cl)cc4[nH]c(=O)c(C#N)c(O)c43)cc2)cc1`: in [1], the bioavailability was determined as 14%. The fraction unbound in [2] was under 0.001. The solubility in data set [3] amounted to 129 µg/mL (≈ 343 µM). The Papp in data set [4] was 0.48 ×10⁻⁶ cm/s. The pEC200 in data set [8] was 5.5; in [9], 5.5; in data set [5], 7.5; in data set [10], under 4.5. In [6], this compound returned an AUC of 17000 ng·h/mL. The compound further showed a clearance in [7] of 0.7 mL/min/kg.

In the case of `COc1cccc(-c2ccc(-n3c(Cl)cc4[nH]c(=O)c(-c5ccccc5)c(O)c43)cc2)c1O`, the bioavailability in data set [1] is 15%. The fraction unbound in data set [2] is under 0.001. Also, in data set [3], the concentration in solution (solubility) was 25 µg/mL (≈ 54.5 µM). In [4], the Papp turned out to be 11 ×10⁻⁶ cm/s. The Activity in [11] is given as 17%; in [13], 13%. In addition, the “Ratio AUC” value in data set [12] worked out at 2. The result in data set [8] was Active. Moreover, in data set [5], the pEC200 is 7.6. The same compound displayed an AUC in [6] of 41300 ng·h/mL. In data set [7], this compound showed a clearance of 0.3 mL/min/kg.

With `COc1cccc(-c2ccc(-n3ccc4[nH]c(=O)c(C#N)c(O)c43)cc2)c1O`, the bioavailability in data set [1] was under 1%. Besides, the fraction unbound in data set [2] is 0.007. In addition, in data set [3], the solubility was determined as 500 µg/mL (≈ 1340 µM). Besides, the Papp in [4] was under 0.04 ×10⁻⁶ cm/s. Besides, in [5], the pEC200 worked out at 8. This compound also showed an AUC in [6] of 70 ng·h/mL. In data set [7], this compound registered a clearance of 2.4 mL/min/kg.

Regarding `COc1ccccc1-c1ccc(-n2ccc3[nH]c(=O)c(C#N)c(O)c32)cc1`, the pEC200 in data set [5] worked out at 5.5.

As for `N#Cc1c(O)c2c(cc(Cl)n2-c2ccc(-c3ccsc3)cc2)[nH]c1=O`, in data set [1], the bioavailability came to 21%. In addition, in data set [14], the Activity came to 17%. In addition, the fraction unbound in data set [2] is under 0.001. The same compound had a solubility in [3] of 186 µg/mL (≈ 506 µM). Further, in data set [4], the Papp is under 0.07 ×10⁻⁶ cm/s. The result in data set [8] was Active. Moreover, the pKa – broadly, the pH at which an ionisable group is half protonated – in [15] is under 2. In addition, in [5], the pEC200 was found to be 8.1. For the same compound, the AUC in data set [6] is 19500 ng·h/mL. This compound also came in with a clearance in data set [7] of 0.9 mL/min/kg.

In turn, `COc1cccc(-c2ccc(-n3c(Cl)cc4[nH]c(=O)c(C#N)c(O)c43)cc2)c1O` returned a bioavailability in data set [1] of 3%. Also, the Activity in data set [14] stood at 18%. Moreover, the fraction unbound in data set [2] was under 0.001. The solubility in data set [3] came out at 42.5 µg/mL (≈ 104 µM). For the same compound, the Papp in data set [4] is under 0.3 ×10⁻⁶ cm/s. In addition, the “Ratio AUC” value in [16] was determined as 10. Also, the result in data set [17], in data set [18], in [10] and in data set [19] was Active. Besides, the pEC200 in data set [8] is 7.3; in data set [9] it was 7.3; in data set [5], 9.2. This compound gave an AUC in data set [6] of 892 ng·h/mL. Besides, the clearance in data set [7] amounted to 3 mL/min/kg.

Compound `N#Cc1c(O)c2c(-c3ccc(-c4ccccc4O)cc3)csc2[nH]c1=O` came in with a bioavailability in [1] of 2%. Further, the fraction unbound in [2] was 0.013. This compound also came in with a solubility in [3] of 500 µg/mL (≈ 1390 µM). Further, the Papp in data set [4] is under 0.3 ×10⁻⁶ cm/s. In data set [5], the pEC200 was 8.5. This compound also yielded an AUC in data set [6] of 80 ng·h/mL. The same compound returned a clearance in [7] of 24 mL/min/kg.

Compound `CCc1ccc(-n2c(Cl)cc3[nH]c(=O)c(-c4ccccc4)c(O)c32)cc1` came in with a bioavailability in [1] of 50%. Also, the fraction unbound in data set [2] was 0.002. For the same compound, in data set [3], the solubility stood at 20 µg/mL (≈ 54.8 µM). For the same compound, in data set [4], the Papp was found to be 15 ×10⁻⁶ cm/s. In data set [15], this compound displayed a pKa of 6. In addition, the pEC200 in [5] is 6.3. In data set [6], this compound yielded an AUC of 3410 ng·h/mL. The compound also gave a clearance in data set [7] of 12 mL/min/kg.

With `COc1cccc(-c2ccc(-n3ccc4[nH]c(=O)c(C#N)c(O)c43)cc2)c1`, the pEC200 in data set [5] amounted to 5.3.

In data set [20], `N#Cc1c(O)c2c(ccn2-c2ccc(-c3ccccc3O)cc2)[nH]c1=O` had a bioavailability of 10%. Moreover, in [5], the pEC200 is 7.8. The AUC in data set [21] was 1490 ng·h/mL. For the same compound, the clearance in data set [7] came out at 34 mL/min/kg.

`COc1ccc(-c2ccc(-n3ccc4[nH]c(=O)c(C#N)c(O)c43)cc2)cc1` gave a solubility in data set [3] of 59 µg/mL (≈ 165 µM). Also, the Papp in [4] is under 0.08 ×10⁻⁶ cm/s. Besides, in data set [5], the pEC200 came to 6.8.
